# Screening data from PubChem.
# Sampled rows, rich in hits. Any-hit rate of the full collection: about 2.4%.
# UBC9 SUMO inh = blocks human SUMOylation mediated by UBC9; P63279; HTRF SUMOylation assay, SAE1/SAE2 + UBC9, in vitro; inhibition, % at 35 µM; 290,000 tested, 0.36% active; AID 2006; in the data active means inhibition above about 50%, passing the limit was not always enough
# A3G deaminase = blocks human APOBEC3G single-stranded DNA deamination | Q9HC16 | recombinant A3G, ssDNA deamination FAM/TAMRA fluorescence | inhibition, % at 20 µM | 330,000 tested, 0.28% active | AID 493012;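 active means inhibition of at least 40% at 20 µM, with no more than 30% in the related APOBEC3A deaminase screen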
# PfG6PD inh = PfG6PD (Plasmodium falciparum) enzyme inhibition | inhibition, % at 20 µM | PfGluPho enzyme, NADPH resazurin-diaphorase fluorescence | 350,000 tested, 0.78% active;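 active means inhibition reaching at least a set limit at 20 µM in the primary screen, cut at about 59% in these data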
# HKDC1 inh = HKDC1 (human) hexokinase inhibition. Q2TB90. recombinant HKDC1, G6PDH/diaphorase resazurin coupled fluorescence. inhibition, % at 20 µM. 340,000 tested, 0.16% active. AID 493160;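 active means inhibition above about 35% when tested at 20 µM, limit read from the data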
#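 Test system: HK5 enzyme. Quantity: 5 µg/mL HK5 final. Reagent: glucose and ATP substrates. Schedule: 90 min reaction incubation at room temperature, dark. Technique: resazurin-to-resorufin fluorescence via G6PDH and diaphorase coupling, 525/613 nm. Control set: DMSO wells with and without enzyme mix.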
# PfM18AAP inh-1 = PfM18AAP enzyme inhibition | recombinant PfM18AAP, H-Glu-NHMec fluorogenic cleavage | inhibition, % at 7.35 µM | 290,000 tested, 1.2% active;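 active means inhibition above the campaign mean inhibition over all tested compounds plus 3 SD, cut at about 28% in these data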
# APOBEC3A inh = human APOBEC3A DNA deaminase inhibition | P31941 | recombinant A3A, FAM/TAMRA ssDNA deamination fluorescence | inhibition, % at 20 µM | 330,000 tested, 0.41% active;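 active means at least 40% inhibition at 20 µM here, with at most 30% in a related deaminase screen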
# Target sequence (P31941 whole entry, looked up): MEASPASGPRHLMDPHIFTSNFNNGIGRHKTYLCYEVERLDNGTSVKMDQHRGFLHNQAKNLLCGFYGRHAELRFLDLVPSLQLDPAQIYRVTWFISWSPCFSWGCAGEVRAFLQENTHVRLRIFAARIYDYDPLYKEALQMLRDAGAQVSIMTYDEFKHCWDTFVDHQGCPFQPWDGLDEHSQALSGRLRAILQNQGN
# PfM18AAP inh-2 = PfM18AAP inhibition, confirmation; recombinant PfM18AAP, H-Glu-NHMec fluorogenic cleavage; inhibition, % at 7.35 µM; 2,400 tested, 28% active; AID 2170; shares compounds with PfM18AAP inh-1;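 active means mean inhibition over replicate wells above the hit cutoff set for the earlier primary screen, cut at about 29% in these data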
# CTSL1 confirm = counter-screen for PFM18AAP inhibitors: confirmation of human cathepsin L inhibitors | 2,400 tested, under 10 active | inhibition, % at 5.96 µM | purified cathepsin L1, Z-Leu-Arg-MCA fluorescence | shares compounds with PfM18AAP inh-1;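 active means average inhibition across replicates above the hit cutoff set in the earlier primary screen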
# Target sequence (P07711 whole entry, looked up): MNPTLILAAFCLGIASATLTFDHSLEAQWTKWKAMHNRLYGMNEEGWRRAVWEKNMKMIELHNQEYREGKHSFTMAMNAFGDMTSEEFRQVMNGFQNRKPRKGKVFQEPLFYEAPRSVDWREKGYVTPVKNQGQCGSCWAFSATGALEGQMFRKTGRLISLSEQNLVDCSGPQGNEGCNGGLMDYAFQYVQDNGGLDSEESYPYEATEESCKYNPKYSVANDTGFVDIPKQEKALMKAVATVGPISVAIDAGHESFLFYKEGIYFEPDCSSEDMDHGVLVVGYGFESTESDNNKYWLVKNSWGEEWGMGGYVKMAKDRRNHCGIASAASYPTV
# A number is an active result; n = inactive; x = no result shown.
SMILES,UBC9 SUMO inh,A3G deaminase,PfG6PD inh,HKDC1 inh,PfM18AAP inh-1,APOBEC3A inh,PfM18AAP inh-2,CTSL1 confirm
CCOc1cc(/C=N/Nc2nnc(C)n2N)ccc1OC(C)=O,n,n,n,n,34,n,n,n
CCCCn1c(O)c(/C=C2\C=Nc3ccccc32)c(=O)[nH]c1=O,n,n,n,n,39.7,n,n,n
COc1ccc(NC(=S)NCCCc2ccccc2)cc1,n,n,n,n,n,n,x,x
CN=c1scc(C)n1/N=C/c1cc(Br)c(O)c(OC)c1,n,n,n,n,28,n,x,x
CCOc1ccccc1NC(=O)Nn1cnnc1,n,n,n,n,59.9,n,43.7,n
COc1cc(/C=N/Nc2nc3ccccc3o2)cc(OC)c1O,n,n,n,n,42.8,n,n,n
CCC(C)(NC(=O)CNC(C)=O)C(=O)NC1CCCCC1 (stereo not given),n,n,n,n,n,n,x,x
O=C(c1ccc(Br)cc1)N1CCN(Cc2ccccc2)CC1,n,n,n,n,n,n,x,x
COc1cc(/C=N/NC(=S)Nc2cccc(C(=O)O)c2)ccc1O,n,n,n,n,n,n,x,x
Cc1ccc2oc(=O)c(/C=C(\O)c3cccs3)nc2c1,n,n,n,n,37.4,n,29.1,n
O=C(Oc1ccc(C(=S)N2CCCCC2)cc1)c1ccccc1,n,n,n,n,37,n,n,n
COCCCNC(=S)NNC(=S)Nc1ccc(OC)cc1,n,n,n,n,49.2,n,n,n
CCc1ccccc1NC(=O)Nn1cnnc1,n,n,n,n,55.9,n,37.8,n
COc1ccc(/C=N/NS(=O)(=O)c2ccc(F)cc2)cc1COc1cc(F)ccc1[N+](=O)[O-],n,n,n,n,65.4,n,n,n
CCn1c(SCC(=O)c2ccc(O)c(O)c2)nnc1-c1ccccc1OC,n,n,n,n,42,n,n,n
COc1ccc(-n2c(Cn3nnc4ccccc43)n[nH]c2=S)cc1,n,n,n,n,38.5,n,n,n
O=S(=O)(NNc1ccc(Cl)nn1)c1ccc(F)cc1,n,n,n,n,69,n,64,n
COc1ccccc1OCCn1ccnc1,n,n,n,n,n,n,x,x
O=C(Cn1cncn1)NCc1ccccc1Br,n,n,n,n,n,n,x,x
Nn1c(-c2ccco2)n[nH]c1=S,n,n,n,n,29,n,x,x
O=C(N/N=C/c1cccc(OCc2ccccc2)c1)c1cccs1,n,n,n,n,n,n,x,x
Cc1ccc(-n2cccc2/C=N/n2cnnc2)cc1Cl,n,n,n,n,39.3,n,n,n
CCOC(=O)c1cc(OC(=O)c2ccccc2)n(-c2ccccc2)n1,n,n,n,n,n,n,x,x
Nc1nnc(SCC(=O)Nc2ccc(N3CCOCC3)c(Cl)c2)s1,n,n,n,n,n,n,x,x
Cn1c(CCNS(=O)(=O)c2ccccc2)nc2cc([N+](=O)[O-])ccc21,n,n,n,n,n,n,x,x
SMILES,UBC9 SUMO inh,A3G deaminase,PfG6PD inh,HKDC1 inh,PfM18AAP inh-1,APOBEC3A inh,PfM18AAP inh-2,CTSL1 confirm
COc1cc(/C=C2\NC(=S)N(C)C2=O)ccc1O,n,n,n,n,36,n,n,n
CC(=O)c1ccc(NC(=O)CSc2nc(=O)n(CCN3CCOCC3)c3c2CCC3)cc1,x,n,n,n,x,n,x,x
Nc1nc(SCC(=O)N2N=C3/C(=C/c4ccco4)CCCC3C2c2ccco2)n[nH]1 (stereo not given),n,n,n,n,n,n,x,x
O=C(CSc1nc(C2CC2)nc2ccccc12)NCc1ccc2c(c1)OCO2,n,n,x,x,n,n,x,x
Cc1cccc(CN2CCN(c3nc4nonc4nc3NC3CC3)CC2)c1,n,n,n,n,n,n,x,x
CCOC(=O)CNC(=O)N1CCCC(C(=O)c2ccccc2SC)C1 (stereo not given),n,n,n,n,n,n,x,x
Cc1cc2oc(=O)cc(CN3CCCCC3)c2cc1C,n,n,n,n,n,n,x,x
CCN1CCN(C(=O)/C=C/c2ccc(C)o2)CC1,n,n,n,n,n,n,x,x
O=C(Nn1cnnc1)c1cc2cc(Br)ccc2oc1=O,n,n,n,n,33.7,n,n,n
Cc1ccccc1/C=N/N=C1/NC(=O)CCS1,n,n,n,n,65,n,n,n
CCOC(=O)c1c(NC(N)=O)sc(C)c1C,n,n,n,n,n,n,x,x
CCCC(=O)NC(c1ccc(C(C)C)cc1)c1ccc2cccnc2c1O (stereo not given),n,n,n,n,n,n,x,x
O=C(/C=C/c1cccc(Cl)c1)c1nc2ccccc2[nH]1,n,n,n,n,32.4,n,n,n
NC(=O)C1CCN(C(=O)COc2ccc(Nc3ccccc3)cc2)CC1,n,n,n,n,34.1,n,n,n
COC(=O)c1ccc(C(=O)OC)c(=O)[nH]1,n,n,n,n,n,n,n,n
CCOC(=O)c1cccc(NC(=O)CSc2nnc(-c3cccnc3)n2CC)c1,n,n,n,n,n,n,x,x
Oc1ccc(/C=N/Nc2nc(N3CCCC3)nc(N3CCCC3)n2)cc1O,n,n,n,n,54.1,n,28.1,n
CCn1c(SCC(=O)Nc2ccc3c(c2)c2ccccc2n3CC)nnc1-c1cnccn1,n,n,n,n,n,n,x,x
Cc1nn(Cc2ccccc2Cl)c2sc(C(=O)NC(C)(C)C)cc12,n,n,n,n,n,n,x,x
COc1ccccc1Cc1nnc(NC(=O)C2CCN(C(=O)c3ccco3)CC2)s1,n,n,n,n,42,n,n,n
COc1cc([N+](=O)[O-])ccc1-c1ccc(/C=N/NC(N)=O)o1,n,n,n,n,43.7,n,n,n
O=C(C1=C[C@H](c2ccc3c(c2)OCO3)C[C@H](OCc2ccc(CO)cc2)O1)N1CCCCCCC1,n,n,n,n,33,n,n,n
CNC(CC(=O)c1ccc([N+](=O)[O-])cc1)C(Cl)(Cl)Cl (stereo not given),n,x,70.0,n,n,x,x,x
CCN(C(=O)CN1CCCCCC1)c1c(N)n(Cc2ccccc2)c(=O)[nH]c1=O,x,n,n,n,x,n,x,x
CC(=O)c1cc(-c2ccc(F)cc2)n(CCC(=O)Nc2cc(C)[nH]n2)c1C,n,n,n,n,57,n,n,n
C(=N\Nc1ncnc2sc3c(c12)CCC3)/c1ccncc1,n,n,n,n,48.4,n,n,n
COc1cc(/C=N/n2c(-c3ccccc3)n[nH]c2=S)cc(OC)c1OC,n,n,n,n,n,n,x,x
Cc1ccc2sc(NNC(=O)C3COc4ccccc4O3)nc2c1C (stereo not given),n,n,n,n,40.6,n,n,n
CCc1ccc(CNC(=O)CCc2nnc(CCc3ccc(OC)cc3)o2)nc1,n,n,n,n,n,n,x,x
CCC(=O)c1ccc(OCC(=O)Nc2nn3cnnc3s2)cc1,n,n,n,n,66.3,n,39.8,n
